Diaph act CS – counter-screen for diaphorase-based assays: diaphorase activators and chemical reducers; 190,000 tested, 0.005% active; activation factor at 20 µM; Diaphorase/resazurin coupled assay, resorufin fluorescence, 16 min; hits give high values; 1 = vehicle wells, 0 = NADH-free wells;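 active means diaphorase activity raised at least twofold by the compound at 20 µM; inactive means activation factor below 2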
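Test system: Clostridium kluyveri diaphorase, purified enzyme; input: enzyme 0.07 U/mL final; buffer or medium: 50 mM HEPES pH 7.4 with 4.542 mM MgCl2, 0.005% Tween 20; also added: 0.114 mM NADH and 0.1 mM resazurin, final amounts; schedule: 16 min enzyme reaction, ambient temperature; technique: fluorescence of resorufin, 544 nm excitation, 590 nm emission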
Diaph inh CS – counter-screen for diaphorase-based assays: diaphorase inhibitors and chemical oxidizers. inhibition, % at 20 µM. 190,000 tested, 0.69% active. diaphorase resazurin-to-resorufin fluorescence, NADH, 16 min; bacterial (C. kluyveri) enzyme, not human. AID 1217;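 active means primary screen inhibition at 20 µM above a set limit, cut at about 50% in these data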;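 further: plate controls were DMSO with full reaction for no effect and wells lacking NADH for full effect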
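Benchmarks: positive control wells lacking NADH, neutral wells with DMSO only. System: bacterial diaphorase enzyme (C. kluyveri). Input: 0.14 U/mL diaphorase, enzyme working solution. Detection: resorufin fluorescence, excitation 544 nm, emission 590 nm. Times: 16-min room-temperature incubation before reading.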
PfGluPho inh – PfG6PD (Plasmodium falciparum) enzyme inhibition; PfGluPho enzyme, NADPH resazurin-diaphorase fluorescence; inhibition, % at 20 µM; 350,000 tested, 0.78% active;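 active means inhibition reaching at least a set limit at 20 µM in the primary screen, cut at about 59% in these data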;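 further: 0% = DMSO wells with substrate and 100% = DMSO wells lacking glucose-6-phosphate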
HKDC1 inh – blocks human hexokinase HKDC1 activity; Q2TB90; recombinant HKDC1, G6PDH/diaphorase resazurin coupled fluorescence; inhibition, % at 20 µM; 340,000 tested, 0.16% active; AID 493160;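 active means inhibition above about 35% when tested at 20 µM, limit read from the data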;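 further: plate controls were DMSO wells with enzyme for no effect and DMSO wells lacking enzyme for full effect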
Target sequence (Q2TB90 whole entry, looked up): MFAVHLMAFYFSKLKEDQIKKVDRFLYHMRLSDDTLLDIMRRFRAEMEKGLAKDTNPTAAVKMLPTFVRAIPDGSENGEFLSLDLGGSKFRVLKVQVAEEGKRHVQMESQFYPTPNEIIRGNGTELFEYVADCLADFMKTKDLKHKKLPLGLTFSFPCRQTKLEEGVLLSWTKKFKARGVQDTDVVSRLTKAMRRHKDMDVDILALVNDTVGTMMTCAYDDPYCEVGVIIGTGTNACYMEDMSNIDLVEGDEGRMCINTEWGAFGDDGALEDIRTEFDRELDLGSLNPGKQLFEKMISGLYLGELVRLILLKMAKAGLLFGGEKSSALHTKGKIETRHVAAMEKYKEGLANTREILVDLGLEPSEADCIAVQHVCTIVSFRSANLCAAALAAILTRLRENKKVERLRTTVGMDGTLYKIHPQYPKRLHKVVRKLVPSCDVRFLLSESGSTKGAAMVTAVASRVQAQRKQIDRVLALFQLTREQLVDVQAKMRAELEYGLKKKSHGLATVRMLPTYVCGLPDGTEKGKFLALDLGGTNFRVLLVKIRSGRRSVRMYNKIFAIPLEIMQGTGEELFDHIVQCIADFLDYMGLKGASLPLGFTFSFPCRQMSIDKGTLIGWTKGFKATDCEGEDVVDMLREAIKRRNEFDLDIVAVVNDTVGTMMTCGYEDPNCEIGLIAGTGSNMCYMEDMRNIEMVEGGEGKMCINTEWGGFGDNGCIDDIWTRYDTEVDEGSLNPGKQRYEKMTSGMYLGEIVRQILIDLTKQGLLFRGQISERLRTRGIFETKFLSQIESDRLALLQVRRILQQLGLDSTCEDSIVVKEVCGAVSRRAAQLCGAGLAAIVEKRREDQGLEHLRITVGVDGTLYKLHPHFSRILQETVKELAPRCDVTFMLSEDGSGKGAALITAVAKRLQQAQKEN
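Test system: HK5 enzyme. Quantity: 5 µg/mL HK5 final. Reagent: glucose and ATP substrates. Schedule: 90 min reaction incubation at room temperature, dark. Technique: resazurin-to-resorufin fluorescence via G6PDH and diaphorase coupling, 525/613 nm. Control set: DMSO wells with and without enzyme mix.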
G6PDH counter – inhibits Leuconostoc G6PDH, flagging false hits in G6PDH-based assays. Purified L. mesenteroides G6PDH, diaphorase/resazurin coupled fluorescence, 45 min. inhibition, % at 5 µM. 200,000 tested, 0.12% active; in the data active means inhibition above about 50%
PfG6PD confirm – confirmation of Plasmodium falciparum G6PD inhibitors; shares compounds with PfGluPho inh; recombinant PfGluPho, NADPH-diaphorase-resazurin fluorescence; inhibition, % at 20 µM; 2,400 tested, 34% active; AID 504753;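 active means inhibition of at least 50% at 20 µM in any single replicate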;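 further: 0% = DMSO with substrate and 100% = DMSO lacking glucose-6-phosphate substrate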
Diaph ctr 10uM – inhibits diaphorase or oxidizes, flagging false PfG6PD hits. shares compounds with PfGluPho inh. diaphorase-coupled resazurin reduction, fluorescence, NADPH 10 uM. inhibition, % at 20 µM. 820 tested, 39% active;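 active means average inhibition reaching 50% or more with the compound at 20 µM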;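 further: resorufin red fluorescence formed as diaphorase reduces resazurin using NADPH; 0% = DMSO with enzyme and 100% = DMSO without enzyme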
Diaphorase 30uM – counter-screen for P. falciparum G6PD inhibitors: diaphorase inhibitors, oxidizers. shares compounds with PfGluPho inh. Diaphorase/resazurin coupled assay, resorufin fluorescence, 30 uM NADPH. inhibition, % at 20 µM. 820 tested, 29% active;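 active means inhibition averaging 50% or more, tested at 20 µM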;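 further: 0% = DMSO with enzyme and 100% = DMSO wells lacking diaphorase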
An asterisk follows results filed as active; / = no result shown. Hits are enriched below; roughly 1.3% of the tested compounds scored in any of these assays.

SMILES | Diaph act CS | Diaph inh CS | PfGluPho inh | HKDC1 inh | G6PDH counter | PfG6PD confirm | others
N#Cc1ccc(-c2nc3ccc(Br)cn3c2Cc2ccccc2)cc1 | / | / | 89* | / | / | 13
O=C(Nc1ccccn1)c1sc2cc([N+](=O)[O-])ccc2c1Cl | / | / | 70* | -22 | / | 61* | Diaph ctr 10uM=-15;Diaphorase 30uM=-18
O=C(COc1cccc(C(F)(F)F)c1)N1CCN(c2ccccc2O)CC1 | 1 | 2 | 14 | 15 | 8 | /
O=C1C(=Cc2ccccc2O)SC(=S)N1CCCN1CCOCC1 | / | / | 71* | / | / | 43
COc1ccc(-c2cc(-c3n[nH]c(=S)n3-c3cc(OC)ccc3OC)[nH]n2)cc1 | 0.7 | 28 | 59 | 3 | 10 | 23
O=c1[nH]c2ccc(NS(=O)(=O)c3ccc(Cl)cc3)cc2[nH]1 | 0.6 | 40 | 64* | 0 | 6 | 2
O=C(Nc1nnc(S(=O)(=O)N2CCOCC2)s1)c1cccc(F)c1 | / | / | 51 | -6 | / | /
CC(=O)N1CCC(C(=O)Nc2cc(S(=O)(=O)N3CCCCC3)ccc2C)CC1 | / | / | -5 | / | / | /
COc1ccc(C(=O)Nc2ccc(Cl)c(S(=O)(=O)Nc3ccccc3OC)c2)cc1 | 0.9 | 12 | 11 | -4 | -16 | /
COc1ccccc1NS(=O)(=O)c1ccc(C(=O)N2CCN(c3ccccn3)CC2)cc1 | / | / | -14 | -2 | / | /
CC(Sc1ccc2c(c1)OCCO2)C(=O)Nc1ccc2c(c1)OCO2 (stereo not drawn) | 0.8 | 25 | -19 | 1 | 5 | /
O=C(Nc1cc(S(=O)(=O)N2CCOCC2)ccc1N1CCCCC1)c1ccc(Cl)cc1 | / | / | 80* | -5 | / | 40
Cc1[nH]n(-c2ccccc2)c(=S)c1C=Nc1cccc([N+](=O)[O-])c1 | 0.7 | 27 | 110* | 2 | 8 | 48
COCCNCc1cc(C)n(-c2cc(S(=O)(=O)N3CCOCC3)ccc2N2CCCC2)c1C | / | / | 2 | -5 | / | /
Cc1ccc(N(CC(O)CN2CCOCC2)S(=O)(=O)c2ccc([N+](=O)[O-])cc2)cc1 (stereo not drawn) | / | / | -10 | -7 | / | /
CCN(CC)C(=O)c1sc2nc(N3CCOCC3)c3c(c2c1N)CCCC3 | 0.8 | 24 | 76* | 8 | 2 | 10
CC(Sc1nnc(CC(=O)Nc2ccccc2F)n1C)C(=O)Nc1nccs1 (stereo not drawn) | / | / | -6 | 0 | / | /
CS(=O)(=O)N(CC(=O)N/N=C/c1cccs1)c1cccc(Cl)c1Cl | 0.9 | 9 | 65* | 0 | 1 | 43
N#Cc1cn(CCOc2ccc(F)cc2)c2ccccc12 | 0.8 | 16 | 84* | 2 | 6 | 34
COc1cccc(C=Nc2cc(C(C)C)c(O)cc2C)c1O | / | / | 114* | 23 | / | 67* | Diaph ctr 10uM=6;Diaphorase 30uM=-1
O=C(/C=C/c1cccc([N+](=O)[O-])c1)OCC(=O)N1CCCCC1 | / | / | 12 | / | / | /
COCc1ccc(C(=O)NC2CCCc3c2cnn3-c2cc(C)cc(C)c2)s1 (stereo not drawn) | / | / | -14 | 6 | / | /
O=C(CSc1nc2cc(Cl)ccc2s1)c1ccco1 | 0.8 | 24 | 113* | 4 | 2 | 56* | Diaph ctr 10uM=45;Diaphorase 30uM=29
c1ccn2cc(-c3ccc4c(c3)OCCO4)nc2c1 | 0.9 | 6 | 27 | 5 | 4 | /
COc1ccc(S(=O)(=O)N(C)C)cc1NC(=O)c1ccc(OCC2CCCO2)cc1 (stereo not drawn) | / | / | -2 | / | / | /
SMILES | Diaph act CS | Diaph inh CS | PfGluPho inh | HKDC1 inh | G6PDH counter | PfG6PD confirm | others
Cc1ccc(-n2sc3ccccc3c2=O)cc1 | 0.9 | 12 | 115* | 15 | -9 | 101* | Diaph ctr 10uM=-23;Diaphorase 30uM=-23
O=C(Nc1cnns1)Oc1ccccc1 | / | / | -3 | / | / | /
COc1ccc2c(c1)CC=C1C2CCC2(C)C(=O)C(=NO)CC12 (stereo not drawn) | / | / | 8 | -2 | / | /
COc1ccc(CCNC(=O)CSc2nc3[nH]ncc3c(=O)n2-c2ccccc2OC)cc1OC | 1 | -1 | 14 | -6 | 4 | /
O=C(Nc1sc2c(c1C(=O)O)CCC2)c1ccco1 | 0.8 | 20 | 14 | 8 | -2 | /
Cn1c(-c2cccc(Br)c2)cnc1NCc1ccccc1O | / | / | -4 | -4 | / | /
CC(=O)N(CCc1ccccc1)c1ccc2c(c1)C1CC2CCN1C(=O)OCc1ccccc1 (stereo not drawn) | / | / | 4 | / | / | /
COC(=O)Cc1sc(-c2ccccn2)nc1-c1ccccc1 | 0.8 | 18 | 63* | -14 | -1 | 23
CCN=c1scc(C)n1/N=C/c1ccc(O)c(O)c1O | 0.2 | 79* | 80* | 18 | 36 | 72* | Diaph ctr 10uM=25;Diaphorase 30uM=37
O=C(N/N=C/c1cc2c(cc1[N+](=O)[O-])OCO2)c1ccccn1 | / | / | 72* | -1 | / | 20
Cc1ccc(/C=C/C(=O)N2CC(=O)Nc3ccccc32)o1 | 1 | -3 | 72* | 0 | 5 | 23
Cc1ccc(S(=O)(=O)Nc2ccc(Br)cc2C(NCC(=O)O)c2ccccc2)cc1 (stereo not drawn) | 0.9 | 15 | -32 | 1 | -2 | /
COc1ccc(N)cc1-n1c(C)ccc1C | 0.6 | 43 | 78* | 14 | 44 | 13
c1ccc(OCc2nnc3n2N=C(c2ccccc2)CS3)cc1 | 0.8 | 21 | 100* | -11 | 1 | 58* | Diaph ctr 10uM=41;Diaphorase 30uM=29
C[C@@H]1CN([C@@H](C)CO)C(=O)c2cc(Br)cnc2O[C@H]1CN(C)Cc1cccc(C(=O)O)c1 | / | / | -4 | / | / | /
COc1ccc(NC(=O)c2cc3ccccn3n2)cc1 | 0.8 | 20 | 64* | 0 | -1 | 33
Cc1ccc(/C=N\NC(=O)c2ccc3c(c2)OCO3)o1 | / | / | 6 | -4 | / | /
CN(C)CCCn1c2c(c(SCC(=O)Nc3ccc4c(c3)OCCO4)nc1=O)CCC2 | / | / | 10 | -2 | / | /
CCNc1nnc(SCC(=O)N2c3ccccc3NC(=O)CC2C)s1 (stereo not drawn) | / | / | 8 | -6 | / | /
COc1cc(CNc2ccc3[nH]c(=O)[nH]c3c2)cc(Cl)c1OCC(=O)NC(C)(C)C | 0.3 | 73* | 83* | 11 | -52 | 38
CCc1ccccc1NC(=O)NC1CCCCCCC1 | / | / | 10 | -1 | / | /
CN(CC1COc2ccccc2O1)C(=O)c1ccc(Cl)c(S(=O)(=O)N2CCCCCC2)c1 (stereo not drawn) | / | / | 11 | 1 | / | /
Cc1cc(Oc2ccc(OCC(N)=O)nn2)nc(Cl)n1 | 0.9 | 10 | -6 | -9 | 6 | /
CCN(CC)S(=O)(=O)c1ccc(O)c(NC(=O)COc2ccc(S(=O)(=O)N3CCOCC3)cc2)c1 | / | / | 48 | 1 | / | /
Cc1ccc2nc3sc(C(=O)N4CCOCC4)c(N)c3cc2c1 | 0.9 | 15 | 84* | 3 | 2 | 52* | Diaph ctr 10uM=61*;Diaphorase 30uM=40
CCC(C)C(=O)Nc1nc(-c2ccc3c(c2)NC(=O)CO3)cs1 (stereo not drawn) | 0.9 | 11 | 64* | 5 | 8 | 14
COc1ccccc1-c1cccc([C@@H]2C[C@H]3[C@H](CON3C)CN2C(=O)C(C)(C)C)c1 | / | / | -5 | 2 | / | /

Source: PubChem BioAssay (Sanford-Burnham Center for Chemical Genomics)
